The source made the active and inactive calls. The calls are words filed in the database; no cut-off is given here.

Test [1] has as its target Tyrosine-protein kinase CSK (Homo sapiens) (UniProt P41240). As to the kind of experiment: Inhibition of human full-length N-terminal GST-fused CSK (1 to 450 (end)residues) expressed in baculovirus expression system at 20 uM measured after 1 hr in presence of peptide substrate and ATP by off-chip mobility shift assay relative to control. Summed up: (§1)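 Off-chip mobility shift assay. Product and substrate peptides were separated; activity was taken as P/(P+S). Complete reaction was set as 0% inhibition and enzyme-free background as 100%. Run in triplicate, mean ± SD.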

In test [2] the target is Epidermal growth factor receptor (Homo sapiens) (UniProt P00533). The test is described as follows: Inhibition of human N-terminal GST-fused EGFR cytoplasmic domain (669 to 1210 (end)residues) expressed in baculovirus expression system at 20 uM measured after 1 hr in presence of peptide substrate and ATP by off-chip mobility shift assay relative to control. Summed up: as §1

Test [3] deals with Fibroblast growth factor receptor 1 (Homo sapiens) (UniProt P11362). As to the kind of experiment: Inhibition of human N-terminal GST-fused FGFR1 cytoplasmic domain (398 to 822 (end)residues) expressed in baculovirus expression system at 20 uM measured after 1 hr in presence of peptide substrate and ATP by off-chip mobility shift assay relative to control. An outline of the steps: as §1

The target in test [4] is T1, Tyrosine-protein kinase ITK/TSK (Homo sapiens) (UniProt Q08881).
T1 sequence (whole entry): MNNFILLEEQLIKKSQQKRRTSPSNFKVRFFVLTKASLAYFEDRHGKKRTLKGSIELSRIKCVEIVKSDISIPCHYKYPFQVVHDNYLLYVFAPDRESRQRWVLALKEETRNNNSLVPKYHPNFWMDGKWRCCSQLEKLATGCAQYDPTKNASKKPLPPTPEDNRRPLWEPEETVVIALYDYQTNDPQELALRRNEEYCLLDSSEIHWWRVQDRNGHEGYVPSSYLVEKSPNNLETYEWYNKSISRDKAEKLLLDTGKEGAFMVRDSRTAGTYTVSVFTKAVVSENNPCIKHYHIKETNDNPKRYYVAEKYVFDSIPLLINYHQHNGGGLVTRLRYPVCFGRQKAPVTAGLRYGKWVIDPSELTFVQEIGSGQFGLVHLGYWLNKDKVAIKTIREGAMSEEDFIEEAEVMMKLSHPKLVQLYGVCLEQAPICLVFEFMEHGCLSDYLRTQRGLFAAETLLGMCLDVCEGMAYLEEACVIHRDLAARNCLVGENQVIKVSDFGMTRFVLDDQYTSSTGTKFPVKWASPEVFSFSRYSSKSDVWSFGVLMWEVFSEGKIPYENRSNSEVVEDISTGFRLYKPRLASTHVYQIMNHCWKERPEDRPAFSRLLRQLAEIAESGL
The test is described as follows: Inhibition of human full-length N-terminal GST-fused ITK (2 to 620 (end)residues) expressed in baculovirus expression system at 20 uM measured after 1 hr in presence of peptide substrate and ATP by off-chip mobility shift assay relative to control. An outline of the steps:
as §1

The target in test [5] is Tyrosine-protein kinase SYK (Homo sapiens) (UniProt P43405). As to the kind of experiment: Inhibition of human full-length N-terminal GST-fused SYK (1 to 635 (end)residues) expressed in baculovirus expression system at 20 uM measured after 1 hr in presence of peptide substrate and ATP by off-chip mobility shift assay relative to control. An outline of the steps: as §1
A further test deals with Protein smoothened (Homo sapiens, UniProt Q99835). The test is described as follows: Inhibition of SMO in human HCC827 Gefitinib-resistant (GR) cells assessed as reduction in GLI1 expression at antiproliferative IC50 measured after 72 hrs by Western blot analysis. Conditions: HCC827 Gefitinib-resistant (GR) cell. Format: functional, cell-based. (Immunoblotting shows a protein as a band on a membrane.)

Test [6] in a line: Induction of apoptosis in human HCC827 Gefitinib-resistant (GR) cells assessed as late apoptotic/necrotic cells at 20 uM measured after 24 hrs by Annexin V-[…]propidium iodide staining based flow cytometry relative to control. The format is functional, HCC827 Gefitinib-resistant (GR) cell. Summed up: (§2)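 Resistant cells were seeded at 500.000 per dish and treated the next day for 24 h at 20 μM. Cells were harvested, washed in PBS, and stained with annexin V-Alexa 488 and PI, then analysed by flow cytometry. Early apoptotic cells were scored as annexin+/PI−, late apoptotic/necrotic cells as annexin+/PI+.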

Test [7] in a line: Induction of apoptosis in human PC9-OR cells assessed as early apoptotic cells at 20 uM measured after 24 hrs by Annexin V-[…]propidium iodide staining based flow cytometry relative to control. The format is functional. Summed up:
as §2
A general note: Flow cytometry measures light scatter and fluorescence of single cells or particles in a stream.

Sequence of Tyrosine-protein kinase CSK (Homo sapiens) (P41240 2-450 limits assumed): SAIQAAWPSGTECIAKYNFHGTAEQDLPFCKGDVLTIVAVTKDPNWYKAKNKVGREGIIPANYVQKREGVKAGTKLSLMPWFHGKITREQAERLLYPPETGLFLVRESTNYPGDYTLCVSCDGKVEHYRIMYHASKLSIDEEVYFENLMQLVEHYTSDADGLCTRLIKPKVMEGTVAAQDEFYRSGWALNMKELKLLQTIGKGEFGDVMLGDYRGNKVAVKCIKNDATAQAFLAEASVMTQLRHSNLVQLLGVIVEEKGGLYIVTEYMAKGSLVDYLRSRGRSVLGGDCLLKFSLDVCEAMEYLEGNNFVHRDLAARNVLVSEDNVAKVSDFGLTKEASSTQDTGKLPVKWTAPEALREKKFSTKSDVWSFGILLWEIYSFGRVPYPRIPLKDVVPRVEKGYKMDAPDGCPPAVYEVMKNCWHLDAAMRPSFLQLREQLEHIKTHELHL
Sequence of Fibroblast growth factor receptor 1 (Homo sapiens) (P11362 22-822 limits assumed): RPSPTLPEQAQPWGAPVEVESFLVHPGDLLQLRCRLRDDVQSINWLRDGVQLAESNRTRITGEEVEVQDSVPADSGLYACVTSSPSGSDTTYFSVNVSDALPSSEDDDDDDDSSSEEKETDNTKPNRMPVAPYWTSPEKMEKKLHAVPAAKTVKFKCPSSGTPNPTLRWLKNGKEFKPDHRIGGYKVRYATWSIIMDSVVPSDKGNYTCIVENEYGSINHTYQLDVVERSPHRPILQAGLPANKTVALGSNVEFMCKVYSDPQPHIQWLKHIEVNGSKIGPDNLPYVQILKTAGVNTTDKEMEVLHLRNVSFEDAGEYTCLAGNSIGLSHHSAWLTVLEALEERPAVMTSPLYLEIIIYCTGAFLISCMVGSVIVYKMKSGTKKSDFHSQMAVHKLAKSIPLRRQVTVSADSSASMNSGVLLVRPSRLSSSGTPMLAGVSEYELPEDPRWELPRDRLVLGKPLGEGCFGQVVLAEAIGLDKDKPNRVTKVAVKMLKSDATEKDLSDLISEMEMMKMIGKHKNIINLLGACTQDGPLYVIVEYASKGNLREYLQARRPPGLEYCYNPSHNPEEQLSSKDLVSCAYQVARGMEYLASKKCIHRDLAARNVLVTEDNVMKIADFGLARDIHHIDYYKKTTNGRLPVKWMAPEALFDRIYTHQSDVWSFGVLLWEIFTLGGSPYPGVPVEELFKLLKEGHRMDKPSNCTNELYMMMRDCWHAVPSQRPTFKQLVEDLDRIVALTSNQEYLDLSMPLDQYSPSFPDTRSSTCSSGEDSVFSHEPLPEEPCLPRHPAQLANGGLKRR
Sequence of Protein smoothened (Q99835 whole entry): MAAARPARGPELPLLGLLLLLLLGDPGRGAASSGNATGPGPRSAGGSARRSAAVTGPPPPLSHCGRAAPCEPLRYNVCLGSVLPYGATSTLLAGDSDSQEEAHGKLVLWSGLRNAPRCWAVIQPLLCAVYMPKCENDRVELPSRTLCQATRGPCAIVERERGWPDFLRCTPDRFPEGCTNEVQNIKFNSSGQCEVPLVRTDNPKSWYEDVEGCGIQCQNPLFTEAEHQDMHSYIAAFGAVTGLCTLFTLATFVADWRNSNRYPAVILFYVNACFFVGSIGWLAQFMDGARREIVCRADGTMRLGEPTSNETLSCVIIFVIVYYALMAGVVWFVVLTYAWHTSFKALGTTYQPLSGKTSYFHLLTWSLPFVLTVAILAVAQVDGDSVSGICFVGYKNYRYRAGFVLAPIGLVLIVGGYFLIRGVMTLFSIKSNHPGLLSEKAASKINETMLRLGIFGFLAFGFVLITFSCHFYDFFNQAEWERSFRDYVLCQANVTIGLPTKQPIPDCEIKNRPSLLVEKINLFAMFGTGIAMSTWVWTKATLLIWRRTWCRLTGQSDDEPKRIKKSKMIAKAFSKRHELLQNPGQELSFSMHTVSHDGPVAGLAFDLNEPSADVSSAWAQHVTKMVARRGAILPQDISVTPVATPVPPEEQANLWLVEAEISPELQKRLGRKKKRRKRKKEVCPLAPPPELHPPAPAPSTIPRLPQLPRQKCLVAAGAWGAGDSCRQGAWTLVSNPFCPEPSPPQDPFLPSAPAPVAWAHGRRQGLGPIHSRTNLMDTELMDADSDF
Sequence of Epidermal growth factor receptor (Homo sapiens) (P00533 whole entry, the tested form may be a part): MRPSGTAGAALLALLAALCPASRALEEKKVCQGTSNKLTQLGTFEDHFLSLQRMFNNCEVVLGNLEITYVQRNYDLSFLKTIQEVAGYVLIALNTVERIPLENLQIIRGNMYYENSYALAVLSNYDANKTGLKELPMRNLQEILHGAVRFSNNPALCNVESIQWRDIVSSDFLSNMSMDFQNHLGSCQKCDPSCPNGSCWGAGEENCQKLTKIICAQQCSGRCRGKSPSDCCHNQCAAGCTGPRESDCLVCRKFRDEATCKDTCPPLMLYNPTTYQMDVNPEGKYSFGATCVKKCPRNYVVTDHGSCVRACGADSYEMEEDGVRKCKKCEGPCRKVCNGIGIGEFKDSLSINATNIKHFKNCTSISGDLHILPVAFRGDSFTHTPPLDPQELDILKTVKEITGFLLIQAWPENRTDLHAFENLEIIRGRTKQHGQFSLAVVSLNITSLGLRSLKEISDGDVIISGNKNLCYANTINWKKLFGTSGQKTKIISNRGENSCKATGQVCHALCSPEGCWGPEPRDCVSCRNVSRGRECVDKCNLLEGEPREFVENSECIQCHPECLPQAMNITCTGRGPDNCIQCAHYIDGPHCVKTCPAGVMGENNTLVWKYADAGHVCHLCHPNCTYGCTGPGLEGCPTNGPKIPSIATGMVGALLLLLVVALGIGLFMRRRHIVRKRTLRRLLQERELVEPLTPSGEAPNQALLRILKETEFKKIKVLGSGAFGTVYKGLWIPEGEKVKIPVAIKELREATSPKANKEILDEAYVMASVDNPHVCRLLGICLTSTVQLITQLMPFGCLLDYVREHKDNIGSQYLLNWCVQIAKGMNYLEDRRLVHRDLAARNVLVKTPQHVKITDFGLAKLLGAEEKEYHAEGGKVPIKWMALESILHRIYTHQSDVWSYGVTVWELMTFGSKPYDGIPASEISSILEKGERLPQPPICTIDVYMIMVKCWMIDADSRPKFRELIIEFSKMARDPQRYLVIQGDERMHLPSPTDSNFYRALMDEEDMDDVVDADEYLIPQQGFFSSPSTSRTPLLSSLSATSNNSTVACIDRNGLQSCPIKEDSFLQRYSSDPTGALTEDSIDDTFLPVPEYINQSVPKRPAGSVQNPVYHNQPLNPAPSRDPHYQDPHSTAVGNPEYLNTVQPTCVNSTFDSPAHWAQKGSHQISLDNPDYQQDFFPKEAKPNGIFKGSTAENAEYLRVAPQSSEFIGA

The term inhibition denotes the drop in the measured response relative to a control, in per cent. Take `O=C(CN1C(=O)/C(=N\NC(=O)c2cc(Br)ccc2O)c2c(Br)cccc21)Nc1ccc([N+](=O)[O-])cc1`: the inhibition in test [1] is 82.9%; in test [2], 69.3%; in test [3], 81.6%; in test [4] it was 56.7%; in test [5], 89.7%. Besides, the “GLI1 expression reduction (qualitative)” value at Protein smoothened was “Active”.

Consider `Cc1ccc(NC(=O)CN2C(=O)/C(=N\NC(=O)c3cc(Br)ccc3O)c3ccc(Cl)cc32)cc1`, for which the inhibition in test [1] stood at 82.1%; in test [2], 72.9%; in test [3], 71.8%; in test [4], 58.9%; in test [5], 49.4%. In addition, the “GLI1 expression reduction (qualitative)” value at Protein smoothened is “Active”.

Consider `Cc1ccc(NC(=O)CN2C(=O)/C(=N\NC(=O)c3cc(Br)ccc3O)c3ccc(Br)cc32)cc1`, for which the inhibition in test [1] was 86.1%; in test [2], 70.9%; in test [3] it was 71.4%; in test [4], 52.8%; in test [5], 54.1%. Further, the “GLI1 expression reduction (qualitative)” value on Protein smoothened is “Active”. The Activity in test [6] turned out to be 90.8%; in test [7], 57.5%.

For the compound `Cc1ccc(NC(=O)CN2C(=O)/C(=N\NC(=O)c3cc(Br)ccc3O)c3ccccc32)cc1`, the inhibition came out at 93.5% in test [1]; 85.2% in test [2]; 91.7% in test [3]; 70.3% in test [4]; 91.9% in test [5]. Also, the “GLI1 expression reduction (qualitative)” value at Protein smoothened is “Active”. Also, the Activity in test [6] is on record as 96.2%; in test [7], 75.5%.
